SUMO1-SIM PPI: modulators of human SUMO1-mediated protein-protein interactions; P63165; SUMO1 binding to a labelled peptide, TR-FRET, 1 h; inhibition, % at 20 µM; hit rate 0.33% among 360,000; in the data active = inhibition above about 37%
Target sequence (P63165 whole entry, looked up): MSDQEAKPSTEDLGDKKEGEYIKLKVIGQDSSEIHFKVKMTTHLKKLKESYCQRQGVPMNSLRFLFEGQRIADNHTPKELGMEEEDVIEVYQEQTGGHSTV
HKDC1 inhibitor: inhibitors of human hexokinase HKDC1 | Q2TB90 | recombinant HKDC1, G6PDH/diaphorase resazurin coupled fluorescence | inhibition, % at 20 µM | hit rate 0.16% among 340,000 | AID 493160;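 active = inhibition above about 35% when tested at 20 µM, limit read from the data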;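 note: plate controls were DMSO wells with enzyme for no effect and DMSO wells lacking enzyme for full effect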
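Test system: HK5 enzyme. Quantity: 5 µg/mL HK5 final. Reagent: glucose and ATP substrates. Schedule: 90 min reaction incubation at room temperature, dark. Technique: resazurin-to-resorufin fluorescence via G6PDH and diaphorase coupling, 525/613 nm. Control set: DMSO wells with and without enzyme mix.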
LMPTP block: blocks human LMPTP phosphatase. P24666. recombinant LMPTP-A, OMFP fluorogenic substrate, fluorescence intensity. inhibition, % at 20 µM. hit rate 0.22% among 360,000. AID 651560;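 active = compounds that cut the enzyme signal by at least half of the control window in the single-dose screen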;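 note: plate controls were DMSO wells with enzyme plus substrate for no effect and substrate without enzyme for full effect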
Target sequence (P24666 whole entry, looked up): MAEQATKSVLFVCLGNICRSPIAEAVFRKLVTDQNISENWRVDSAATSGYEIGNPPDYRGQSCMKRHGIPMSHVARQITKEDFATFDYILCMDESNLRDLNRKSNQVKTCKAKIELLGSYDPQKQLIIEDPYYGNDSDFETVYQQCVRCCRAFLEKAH
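Test system: LMPTP-A phosphatase enzyme; input: 0.625 nM LMPTP-A final; reagent: OMFP substrate, 400 µM final; compound dosing: 20 µM single dose, 3% DMSO; incubation: 50 min dark incubation at room temperature; measured by: endpoint fluorescence intensity from OMFP dephosphorylation; measure: % inhibition relative to no-enzyme and uninhibited control wells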
Scp1 inh: blocks human Scp-1 phosphatase activity | hit rate 0.88% among 340,000 | Recombinant Scp1, phosphopeptide, malachite green phosphate absorbance | AID 493091 | inhibition, % at 20 µM | Q9GZU7;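 active = inhibition above about 50% at 20 µM, limit read from the data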;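 note: plate controls were DMSO wells with enzyme for no effect and wells lacking enzyme for full effect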
Target sequence (Q9GZU7 76-261 limits assumed): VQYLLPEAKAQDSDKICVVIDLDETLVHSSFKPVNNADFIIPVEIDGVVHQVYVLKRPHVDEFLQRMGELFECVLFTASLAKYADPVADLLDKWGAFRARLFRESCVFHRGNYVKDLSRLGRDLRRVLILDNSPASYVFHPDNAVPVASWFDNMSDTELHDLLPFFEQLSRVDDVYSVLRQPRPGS
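System: SCP-1 catalytic domain; Reagent: Phospho 17-mer peptide substrate; Doses: one concentration, 20 µM, with 1.0% DMSO; Incubation: 45 min room-temperature reaction, 5 min colour, 30 min stabiliser; Signal: Phosphate-binding colour reagent, absorbance read at 630 nm.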
DNMT1 inh: blocks human DNA methyltransferase DNMT1; P26358; inhibition (reported as % activation of signal), % at 10 µM; DNMT1 molecular beacon, Hinp1I cleavage, fluorescence; hit rate 0.83% among 360,000; in the data active = inhibition above about 50%
STEP inh: inhibitors of human striatal-enriched phosphatase STEP; hit rate 0.25% among 360,000; recombinant STEP, OMFP fluorogenic substrate, fluorescence; AID 588621; inhibition, % at 20 µM; P54829;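 active = inhibition at 20 µM, scaled per plate between control wells, above about 37%, limit read from the data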;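 note: 0% = DMSO with enzyme and substrate and 100% = substrate only without enzyme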
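Material: STEP (striatal-enriched tyrosine phosphatase) enzyme, cell-free; Compound dosing: 20 µM single dose in 1% DMSO; Technique: fluorescence read at 480 nm ex / 540 nm em; Times: reaction 20 min, ambient temperature; Medium: 50 mM Bis-Tris pH 6.0 with 2.5 mM DTT and 0.005% Tween 20; Also added: OMFP at 25 µM.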
Scp-1 conf: confirmation of human Scp-1 phosphatase inhibitors | recombinant SCP-1 catalytic domain, phosphate release, malachite green absorbance | AID 540281 | hit rate 61% among 2,500 | inhibition, % at 20 µM | shares compounds with Scp1 inh;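 note: plate controls were DMSO with enzyme for no effect and buffer wells lacking enzyme for full effect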
Scp-1 MG ctr: interferes with malachite green readout, flagging false Scp-1 hits; shares compounds with Scp1 inh; Colorimetric interference counterscreen, malachite green absorbance 630 nm; apparent inhibition (interference), % at 20 µM; 2,500 tested, under 10 active; AID 540313;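 note: compounds added after enzyme reaction finished so only phosphate colour detection is probed; plate controls were DMSO wells with completed Scp-1 reaction for no effect and substrate wells lacking enzyme for full effect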
Scp1 DSF: Scp-1 (human) binding by thermal shift. shares compounds with Scp1 inh. Recombinant SCP1, Sypro Orange thermal shift Tm. thermal shift relative to vanadate control, % at 40 µM. hit rate 25% among 1,500;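 active = substances whose mean melting-temperature shift, as a percentage of the reference inhibitor's shift, reaches about 5.3%, limit read from the data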;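 note: 0% = Tm of DMSO wells and 100% = Tm with sodium orthovanadate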
Active calls of the source: *; / = not tested or not shown. Only some compounds are listed: those with a hit (about 1.8% of all), similar ones and a draw of the others.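 Rule for the calls, unless noted: active = inhibition of at least 30% at 20 µM; inactive = the rest.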

SMILES	SUMO1-SIM PPI	HKDC1 inhibitor	LMPTP block	Scp1 inh	DNMT1 inh	STEP inh	Scp-1 conf	Scp-1 MG ctr	others
CCN(CC(=O)Nc1c(F)cccc1F)C(=O)C1CCCN(C(=O)c2ccc(Cl)cc2)C1 (stereo not drawn)	-37	-5	-9	-7	0	-1	/	/
CCOc1ccc(C(=O)CCCC(=O)c2ccc(OCC)cc2)cc1	9	-2	26	77*	6	8	4	0
CN1Cc2sc(NC(=S)NC(=O)c3ccccc3)c(C#N)c2CC1(C)C	/	3	/	3	/	/	/	/
Cc1ccc(S(=O)(=O)NCC(=O)OCC(=O)N(C)C2CCS(=O)(=O)C2)cc1 (stereo not drawn)	2	-5	0	-4	0	-1	/	/
C[C@H](CCC(=O)O)[C@H]1CC[C@H]2[C@@H]3CC[C@@H]4C[C@H](O)CC[C@]4(C)[C@H]3CC[C@]12C	23	5	2	58*	3	0	56*	-22	Scp1 DSF=-15
C/C(=N\NC(=O)c1cc(Cl)ccc1O)c1ccc(Br)s1	2	-9	22	93*	-2	16	80*	-13	Scp1 DSF=0
COc1ccc(C(O)Cn2ccsc2=NC(C)=O)cc1 (stereo not drawn)	2	2	-1	2	3	-4	/	/
COc1ccc(NC(=O)C(C)N2c3cccc4cccc(c34)S2(=O)=O)cc1OC (stereo not drawn)	-7	12	1	-16	-18	2	/	/
O=C1NC(=S)SC1=Cc1ccccc1Cl	1	7	2	5	3	-1	/	/
O=C(CSc1nnc(-c2ccncc2)n1-c1ccc(F)cc1)NC(=O)NCc1ccco1	0	-2	7	89*	68*	5	64*	-8	Scp1 DSF=-3
Cc1cccc(C)c1NC(=O)C1c2ccccc2OCC(=O)N1Cc1cccnc1 (stereo not drawn)	9	/	-1	/	/	/	/	/
CC(=O)c1cccc(NC(=O)Cn2nc(-c3ccc(Cl)cc3)ccc2=O)c1	-1	-8	0	51*	0	-2	-16	-18
O=C(CSc1ccsc1[N+](=O)[O-])NCc1ccccc1	-21	-3	1	0	-2	8	/	/
COc1cc(-c2nnc(CSc3nnc(Nc4ccc(C(C)C)cc4)s3)o2)cc(OC)c1OC	4	-6	3	-9	-7	0	/	/
O=[N+]([O-])c1ccccc1N=Nc1ccc(O)cc1O	-65	8	14	5	-4	10	/	/
COc1ccc(Cl)cc1S(=O)(=O)NCc1cccnc1	5	-10	0	60*	0	1	-17	-14
CCOc1ccc(C(=O)Nc2cccc(-c3nc4cccnc4o3)c2)cc1Cl	10	6	6	83*	-2	2	10	-4
CC(C)OC(=O)CC1C(=O)NCCN1C(=S)NC(=O)CCc1ccccc1 (stereo not drawn)	2	-8	-1	-7	4	-2	-16	-16
CCSC1=N/C(=C\c2ccc(OC)cc2)C(=O)N1	-13	-9	-1	50*	4	-2	2	-3
COC12NC(=O)N(C)C1(OC)C(=O)N(C)C(=O)N2C (stereo not drawn)	0	-3	-1	-1	4	1	/	/
COCCNC(=O)C1(C)Cc2c(-c3cccc(C(F)(F)F)c3)ccnc2O1 (stereo not drawn)	3	/	-1	/	0	-3	/	/
O=[N+]([O-])c1c(NCc2ccccc2)cc(N2CCc3ccccc3C2)c2nonc12	-11	-1	2	-5	-3	-1	/	/
CC(=O)COc1coc(CN2CCN(c3ccc(F)cc3)CC2)cc1=O	3	-1	0	51*	-1	-3	-6	-8
COc1ccccc1CNC(=O)Cn1cccc1C(=O)c1ccccc1	3	-7	-1	-6	-2	0	/	/
COc1cccc(C2c3c(-c4ccccc4)n[nH]c3C(=O)N2c2ccc(C(=O)O)cc2)c1 (stereo not drawn)	10	5	-1	53*	2	3	52*	-21	Scp1 DSF=24*
SMILES	SUMO1-SIM PPI	HKDC1 inhibitor	LMPTP block	Scp1 inh	DNMT1 inh	STEP inh	Scp-1 conf	Scp-1 MG ctr	others
Cc1ccc(NC(=O)CN2C(=O)S/C(=C\c3cc(Cl)c(OCC(=O)O)c(Cl)c3)C2=O)cc1	20	19	85*	90*	8	98*	57*	-15	Scp1 DSF=-4
CCOc1ccc(NC(=O)CN(C)C(=O)c2n[nH]c(=O)c3ccccc23)cc1OCC	0	-4	-1	-8	0	0	/	/
CC(C)(C)OC(=O)C[C@H]1C/C=C\C[C@H](CC(=O)NCCO)C(=O)NC[C@H](c2ccccc2)OC1=O	4	0	2	2	4	1	/	/
COc1cccc(/C=C2\SC(=S)N(CCCC(=O)Nc3cccc(C(=O)O)c3)C2=O)c1	-20	/	-1	/	1	1	/	/
NS(=O)(=O)c1ccc(N=C2C(=O)Nc3ccccc32)cc1	-29	5	-1	-3	-1	-2	/	/
O=C(O)CCN1C(=O)c2ccc(NC(=O)c3ccco3)cc2C1=O	-14	-10	0	2	-4	-2	/	/
COC(=O)CNC(c1ccccc1Cl)c1cc(Br)ccc1NS(=O)(=O)c1ccc(C)cc1 (stereo not drawn)	1	-3	2	-13	-11	0	/	/
N#Cc1c(SCc2c(Cl)cccc2Cl)nc(N)[nH]c1=S	15	13	3	-6	-14	-3	/	/

From PubChem
